Assay results: ChEMBL document CHEMBL1212819, “Heteroadamantyl cannabinoids” (J Med Chem, 2010); call rule not given here

Tests used:
Cannabinoid receptor 1 = Cannabinoid receptor 1 (Rattus norvegicus, UniProt P20272); experiment: Displacement of [3H]CP-55940 from CB1 receptor in rat brain; format: tissue-based
Method in brief: (§1)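 Competition binding against [3H]CP-55,940. CB1 came from rat brain membranes, and CB2 from membranes of HEK293 cells expressing mouse or human CB2. Curves were fitted by nonlinear regression to give IC50, and Ki was calculated from IC50. Each experiment was run in triplicate, and Ki values come from a single experiment.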

Cannabinoid receptor 2 [1] = biological target: Cannabinoid receptor 2 (Mus musculus, UniProt P47936); experiment: Displacement of [3H]CP-55940 from mouse CB2 receptor expressed in HEK293 cell membranes; method in brief: as §1
Sequence of Cannabinoid receptor 2 (Mus musculus, UniProt P47936) (P47936 whole entry): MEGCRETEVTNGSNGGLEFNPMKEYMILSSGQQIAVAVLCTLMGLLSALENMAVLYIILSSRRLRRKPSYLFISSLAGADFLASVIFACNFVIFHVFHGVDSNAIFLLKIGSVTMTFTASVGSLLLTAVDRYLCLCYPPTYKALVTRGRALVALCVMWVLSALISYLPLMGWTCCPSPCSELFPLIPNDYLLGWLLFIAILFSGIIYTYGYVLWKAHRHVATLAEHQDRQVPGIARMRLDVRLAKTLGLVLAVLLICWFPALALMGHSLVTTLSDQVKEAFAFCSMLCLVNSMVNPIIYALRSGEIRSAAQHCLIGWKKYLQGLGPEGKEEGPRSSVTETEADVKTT

Cannabinoid receptor 2 [2] = biological target: Cannabinoid receptor 2 (Homo sapiens, UniProt P34972); experiment: Displacement of [3H]CP-55940 from human CB2 receptor expressed in HEK293 cell membranes; method in brief: as §1
Sequence of Cannabinoid receptor 2 (Homo sapiens, UniProt P34972) (P34972 whole entry): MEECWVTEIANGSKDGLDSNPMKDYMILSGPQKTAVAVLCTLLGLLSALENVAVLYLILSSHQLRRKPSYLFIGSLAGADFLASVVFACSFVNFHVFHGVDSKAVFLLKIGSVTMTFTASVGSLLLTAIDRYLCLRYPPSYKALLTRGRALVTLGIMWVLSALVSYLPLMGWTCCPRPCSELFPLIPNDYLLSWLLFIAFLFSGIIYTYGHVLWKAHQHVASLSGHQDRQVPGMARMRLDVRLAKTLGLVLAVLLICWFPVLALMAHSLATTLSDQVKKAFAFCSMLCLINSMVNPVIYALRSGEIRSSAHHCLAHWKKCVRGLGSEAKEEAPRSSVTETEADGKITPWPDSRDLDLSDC

Sequence of Cannabinoid receptor 1 (P20272 whole entry): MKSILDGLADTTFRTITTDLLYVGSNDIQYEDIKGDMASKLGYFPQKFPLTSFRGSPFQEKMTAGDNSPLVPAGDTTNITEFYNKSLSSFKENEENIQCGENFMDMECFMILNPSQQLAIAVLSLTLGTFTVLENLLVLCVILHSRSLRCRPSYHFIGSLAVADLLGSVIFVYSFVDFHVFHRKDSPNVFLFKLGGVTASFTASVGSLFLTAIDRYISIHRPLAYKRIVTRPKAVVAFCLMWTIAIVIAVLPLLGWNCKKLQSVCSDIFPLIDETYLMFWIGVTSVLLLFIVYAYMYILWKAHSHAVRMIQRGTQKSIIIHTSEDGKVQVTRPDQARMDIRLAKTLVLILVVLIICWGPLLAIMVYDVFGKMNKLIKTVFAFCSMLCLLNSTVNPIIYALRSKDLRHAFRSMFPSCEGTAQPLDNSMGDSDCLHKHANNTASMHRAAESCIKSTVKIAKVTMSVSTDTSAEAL

| Structure (SMILES) | Ki (Cannabinoid receptor 1) | Ki (Cannabinoid receptor 2 [1]) [µM] | Ki (Cannabinoid receptor 2 [2]; read-out: Ki) [µM] | Ki (Cannabinoid receptor 1; read-out: Ki) [µM] | Ki (Cannabinoid receptor 2 [2]; hek293) |
| --- | --- | --- | --- | --- | --- |
| CC1(C)Oc2cc(CNC3C4CC5CC(C4)CC3C5)cc(O)c2[C@@H]2C[C@@H](O)CC[C@H]21 (some centres undefined) | Not Active | 7.5 | 25 | – | – |
| CC1(C)Oc2cc(C34CC5CC(CC(C5)O3)C4)cc(O)c2[C@@H]2C[C@@H](O)CC[C@H]21 | – | 0.54 | 1.3 | 0.55 | – |
| CC1(C)Oc2cc(C(=O)NC3C4CC5CC(C4)CC3C5)cc(O)c2[C@@H]2C[C@@H](O)CC[C@H]21 (some centres undefined) | – | 3.7 | 15 | 100 | – |
| CC1(C)Oc2cc(C(=O)NC34CC5CC(CC(C5)C3)C4)cc(O)c2[C@@H]2C[C@@H](O)CC[C@H]21 | – | 7.5 | 35 | 375 | – |
| CC1(C)Oc2cc(CN3C4CC5CC3CC(C4)O5)cc(O)c2[C@@H]2C[C@@H](O)CC[C@H]21 | – | 7.5 | 5 | 125 | – |
| CC1(C)Oc2cc(CNC3C4CC5CC(C4)CC3C5)cc(O)c2[C@@H]2C[C@H](O)CC[C@H]21 (some centres undefined) | – | 6.2 | 20 | 150 | – |
| CC1(C)Oc2cc(C34CC5CC(CC(C5)O3)C4)cc(O)c2[C@@H]2C[C@H](O)CC[C@H]21 | – | 0.018 | 0.019 | 0.023 | – |
| CC1(C)Oc2cc(C(=O)N3C4CC5CC3CC(C4)O5)cc(O)c2[C@@H]2C[C@H](O)CC[C@H]21 | Not Active | 2.5 | 20 | – | – |
| CC1(C)Oc2cc(CN3C4CC5CC3CC(C4)O5)cc(O)c2[C@@H]2C[C@H](O)CC[C@H]21 | – | 8.7 | 15 | 10 | – |
| CC1(C)Oc2cc(N3C4CC5CC3CC(C4)O5)cc(O)c2[C@@H]2C[C@H](O)CC[C@H]21 | – | 1.2 | 1.8 | 1.8 | – |
| CC1=CC[C@@H]2[C@@H](C1)c1c(O)cc(C34CC5CC(CC(C5)C3)C4)cc1OC2(C)C | – | – | – | – | Not Active |
| CC1(C)Oc2cc(CNC34CC5CC(CC(C5)C3)C4)cc(O)c2[C@@H]2C[C@H](O)CC[C@H]21 | – | 0.5 | 10 | 150 | – |
| CC1(C)Oc2cc(N3C4CC5CC3CC(C4)O5)cc(O)c2[C@@H]2C[C@@H](O)CC[C@H]21 | – | 17 | 14.9 | 22.4 | – |
| CC1(C)Oc2cc(C(=O)NC34CC5CC(CC(C5)C3)C4)cc(O)c2[C@@H]2C[C@H](O)CC[C@H]21 | – | 0.5 | 8.7 | 80 | – |
| CC1(C)Oc2cc(C(=O)NC3C4CC5CC(C4)CC3C5)cc(O)c2[C@@H]2C[C@H](O)CC[C@H]21 (some centres undefined) | – | 1.2 | 2.7 | 15 | – |
| CC1(C)Oc2cc(C(=O)N3C4CC5CC3CC(C4)O5)cc(O)c2[C@@H]2C[C@@H](O)CC[C@H]21 | Not Active | 8.6 | 25 | – | – |
| CC1(C)Oc2cc(CNC34CC5CC(CC(C5)C3)C4)cc(O)c2[C@@H]2C[C@@H](O)CC[C@H]21 | – | 5 | 25 | 100 | – |
